Measured values pooled from the literature.

| SMILES | system | conditions | endpoint | result |
| --- | --- | --- | --- | --- |
| C[C@@H](Nc1cc(F)cc(F)c1)c1cc(C(=O)N(C)C)cc2c(=O)cc(N3CCOCC3)oc12 | human, plasma | oral, 240 mg, patients | Tmax | 2 h |
| CC(C)n1cc(C#N)c2cc(-n3cc(C(=O)O)cn3)ccc21 | male human, plasma | oral, 600 mg, single dose, fasted, healthy volunteers | Tmax | 2.5 h |
| CNC(=O)Nc1cc(Oc2cncc(C)c2)c([C@H]2C[C@@H](O)C2)cn1 | rat, plasma |  | fraction unbound | 0.32 |
| O=C(Nc1cc(F)c(F)c(F)c1)c1ccc(F)c(S(=O)(=O)NCc2cccc(B(O)O)c2)c1 | male Sprague-Dawley rat, plasma | oral, 20 mg/kg | MRT(0-t) | 0.84 h |
| Cc1cn2nc(-c3cc(=O)n4cc(N5CCNC6(CC6)C5)ccc4n3)cc(C)c2n1 | rat, plasma |  | fraction unbound | 0.16 |
| CCc1cc(C(=O)NC)c2nccc(N3CCc4c(cc(Cn5ccnc5)cc4-c4cn(C)nc4C(F)(F)F)C3=O)c2c1 | male Sprague-Dawley rat, plasma | oral, 50 mg/kg, single dose | MRT(0-inf) | 2.2 h |
| C=CC(=O)N(C)CCOc1c(N)ncnc1-c1cc(F)cc(NC(=O)c2ccc(C3CC3)cc2F)c1C | human, blood | oral, 30 mg, single dose, healthy volunteers | Tmax | 0.5 h |
| CCOC(=O)[C@@]12C[C@@H]1[C@@H](n1ccc3c(NC)nc(C#Cc4ccc(Cl)s4)nc31)[C@H](O)[C@@H]2O | male Sprague-Dawley rat, plasma | oral, 10 mg/kg | MRT | 2.75 h |
| Fc1ccc(Nc2n[nH]c3cccnc23)cc1Cl | rat, brain homogenate |  | fraction unbound | 0.0045 |
| CCc1nc2c(C)cc(N3CCN(CC(=O)N4CC(O)C4)CC3)cn2c1N(C)c1nc(-c2ccc(F)cc2)c(C#N)s1 | human, plasma | oral, 60 mg, fed, healthy volunteers | Tmax | 0.5 h |
